System: ldlA[mSR-BI] cells, [3H]cholesterol efflux to HDL
Assay: effect on free cholesterol efflux to HDL, late-stage follow-up, mechanism study for SR-BI HDL uptake inhibitor project, ldlA[mSR-BI] cells, powder samples (AID 588818)
Conditions: at 1 µM; stronger effect = lower value
How it was run: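 system = ldlA[mSR-BI] cells carrying a [3H]cholesterol label | measured by = liquid scintillation counting of [3H]cholesterol in medium and cells | timing = 24-h 1% FAF-BSA equilibration, 1-h compound preincubation, 2-h HDL exposure | also added = HDL, 100 µg/mL final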

Structure (SMILES)	cholesterol efflux relative to neutral control
O=C(Nc1ccc(-c2nc3cc(NC(=O)c4ccc(NC(=O)c5cccc6ccccc56)cc4)ccc3[nH]2)cc1)c1ccc(NC(=O)c2cccc3ccccc23)cc1	10.3%
COc1ccc(-c2nnn(CC(=O)N(C3CCCCC3)C(C)C(=O)NC3CCCC3)n2)cc1OC (stereo not given)	13.1%
CCOC(=O)N1CCC(NC(=O)c2ccc3c(c2)N(Cc2ccc(F)cc2)CCS3)CC1	14.1%
CCC(=O)N1CCc2cc(-c3csc(NC(=O)c4ccco4)n3)ccc21	11.5%
O=C(Nc1ccc(-c2nc3cc(NC(=O)c4ccccc4[N+](=O)[O-])ccc3o2)cc1)c1ccccc1[N+](=O)[O-]	5.29%

From PubChem BioAssay AID588818 (Broad Institute, 2011)
